Screening data as filed in PubChem BioAssay.
ABHD4 inh – inhibits mouse alpha/beta hydrolase domain 4; Q8VD66; 370,000 tested, 0.54% active; AID 720543; purified mABHD4, FP-Rh probe fluorescence polarization; inhibition, % at 8.92 µM;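 active = inhibition exceeding the mean over every tested compound plus 3 SD, cut at about 30% in these data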;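 note: 0% = plate median of compound wells and 100% = S159A mutant with DMSO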
Target sequence (Q8VD66 whole entry, looked up, the tested form may be a part): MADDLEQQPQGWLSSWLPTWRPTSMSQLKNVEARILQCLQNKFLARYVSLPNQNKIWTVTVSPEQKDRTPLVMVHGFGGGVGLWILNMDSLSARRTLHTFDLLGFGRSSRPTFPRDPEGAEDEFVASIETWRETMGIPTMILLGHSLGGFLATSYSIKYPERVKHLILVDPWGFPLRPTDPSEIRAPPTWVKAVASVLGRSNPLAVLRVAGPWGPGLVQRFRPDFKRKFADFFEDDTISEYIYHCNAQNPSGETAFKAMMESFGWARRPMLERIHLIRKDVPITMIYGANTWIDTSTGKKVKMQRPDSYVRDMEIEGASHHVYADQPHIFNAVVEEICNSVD
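Test system: mABHD4 protein; Read-out basis: % inhibition; Incubation: 45 min + 60 min at 25 °C; Repeats: single replicate; Technique: fluorescence polarization with parallel and perpendicular emission, 525/598 nm; Compound: 8.92 µM, single dose; Benchmarks: full inhibition S159A mutant plus DMSO, zero as sample-well median.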
rCAG binder – molecules binding r(CAG) RNA repeats; r(CAG) RNA repeat, TO-PRO-1 dye displacement fluorescence; inhibition, % at 3 µM; 370,000 tested, 1.3% active; AID 651821;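 active = inhibition above the plate cutoff, the mean of all test compounds on that plate plus 3 SD, cut at about 35% in these data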;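 note: 0% = DMSO alone and 100% = 100 µM mitoxantrone as full dye displacement; higher means more dye released from RNA so lower well fluorescence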
TCR CD3 inh – human TCR-CD3 binding inhibition | AID 651800 | inhibition, % at 9.4 µM | TAMRA-labeled TCR probe fluorescence, biochemical | 360,000 tested, 0.37% active; in the data active = inhibition above about 19%;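 note: recombinant mutant TCR 2C K166C tagged with TAMRA read by polarization; 0% = receptor in buffer alone and 100% = receptor with positive control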
PRMT1 FP inh – PRMT1 (human) inhibition, primary screen | Q99873 | recombinant PRMT1, activity-based probe fluorescence polarization | inhibition, % at 2.79 µM | 370,000 tested, 1.3% active;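 active = inhibition above about 21% made by adding two undisclosed values, limit read from the data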
Target sequence (Q99873 whole entry, looked up): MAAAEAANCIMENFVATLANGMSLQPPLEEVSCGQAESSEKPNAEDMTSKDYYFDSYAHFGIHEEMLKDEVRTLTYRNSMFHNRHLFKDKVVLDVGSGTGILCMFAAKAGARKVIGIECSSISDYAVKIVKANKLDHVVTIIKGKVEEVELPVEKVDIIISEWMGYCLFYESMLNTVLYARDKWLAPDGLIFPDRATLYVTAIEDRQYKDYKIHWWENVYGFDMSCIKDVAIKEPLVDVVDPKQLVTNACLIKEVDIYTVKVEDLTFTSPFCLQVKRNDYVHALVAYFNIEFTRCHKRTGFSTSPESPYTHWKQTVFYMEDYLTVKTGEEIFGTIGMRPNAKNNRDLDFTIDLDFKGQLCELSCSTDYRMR
SIAE inh – human SIAE inhibition, primary screen | Q9HAT2 | inhibition, % at 9.66 µM | 370,000 tested, 0.69% active | SIAE FP-Rh probe binding, fluorescence polarization;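 active = inhibition above a cutoff: mean of compounds within the control limits plus 3 SD of those, cut at about 17% in these data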;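 note: 0% = plate median of compound wells and 100% = probe without SIAE protein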
rCAG bind conf – r(CAG) RNA repeat binding, confirmation; shares compounds with rCAG binder; TO-PRO-1 dye displacement fluorescence; inhibition, % at 3 µM; 4,300 tested, 70% active; AID 652065;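 active = inhibition above a per-plate cutoff, the mean inhibition of sample wells plus 3 SD, cut at about 35% in these data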;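 note: loss of TO-PRO-1 fluorescence as compound displaces dye from 1x1 AA loop RNA; 0% = DMSO only wells and 100% = 100 µM mitoxantrone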
dCAG dye counter – counter-screen for rCAG RNA binders: DNA CAG dye complex inhibitors; inhibition, % at 3 µM; shares compounds with rCAG binder; 4,300 tested, 94% active; AID 652068; d(CAG) DNA oligo TO-PRO-1 dye displacement, fluorescence;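 active = inhibition above its plate's cutoff, the mean test-well inhibition plus 3 SD, cut at about 4.8% in these data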;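 note: 0% = DNA dye mix with DMSO and 100% = 100 µM mitoxantrone; hits displace the dye from DNA and so lower well fluorescence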
DNA CAG DR – disrupts DNA CAG TO-PRO-1 complex in dose response; DNA CAG/GTC duplex TO-PRO-1 dye displacement fluorescence; AID 686960; IC50, µM; 250 tested, 20% active; shares compounds with rCAG binder; in the data active = IC50 below about 10 µM
The depositor's hits bear a star; i = inactive; . = not tested or not shown. Hits are enriched below; roughly 3.3% of the tested compounds scored in any of these assays.

SMILES | ABHD4 inh | rCAG binder | TCR CD3 inh | PRMT1 FP inh | SIAE inh | rCAG bind conf | dCAG dye counter | others
COc1ccc(-c2nnc(Nc3ccc(S(=O)(=O)Nc4nccs4)cc3)c3ccccc23)cc1 | -6 | 35* | 6 | 6 | -21 | 50* | 19*
CCc1ccc(-c2cc(C(=O)Nc3ccc(S(=O)(=O)NC(C)=O)cc3)c3ccccc3n2)cc1 | -66 | 58* | -8 | -1 | -14 | 63* | 29*
CC(c1ccccc1)N1C(=O)c2ccc(C(=O)Nc3ccc(Br)cc3C(=O)O)cc2C1=O (stereo unspecified) | -21 | 52* | 5 | -1 | -11 | 81* | 77*
COc1ccc(S[C@]2(C(=O)N(C)C)CC(=O)N(C(=O)/C=C/c3ccccc3)[C@@H]2c2ccc(OC)cc2)cc1 | 0 | 10 | . | 7 | -4 | . | .
Brc1ccc(-c2ccc3c(n2)CCCN3Cc2ccccn2)cc1 | -8 | 9 | 2 | 2 | -7 | . | .
COc1ccc2c(c1)CCCN2C(=O)C1CCCN(S(=O)(=O)c2cccc3cccnc23)C1 (stereo unspecified) | 4 | 1 | . | 3 | 2 | . | .
O=C(CSc1nnc(SCc2ccccc2)s1)NNC(=S)Nc1ccccc1 | -9 | 43* | 3 | 15 | 0 | 52* | 18* | DNA CAG DR=>30
CC(=C\c1ccccc1)/C=C1/SC(=S)N(C(C(=O)O)C(C)C)C1=O (stereo unspecified) | -11 | 69* | 2 | 11 | -1 | 63* | 25*
COc1cc([N+](=O)[O-])cc(/C=N/NC(=O)C(O)(c2ccccc2)c2ccccc2)c1O | 9 | 38* | -11 | 1 | 9 | 34 | 13*
CCOc1ccc([C@@H]2CC=C(C(=O)O)[C@H](c3cccc(Cl)c3)N2S(=O)(=O)c2ccc(C)cc2)cc1 | 11 | 69* | 1 | 0 | 1 | 71* | 33* | DNA CAG DR=i
CCN(CC(=O)Nc1ccc(NC(C)=O)cc1)C(=O)/C=C/c1ccccc1 | -1 | -4 | 5 | -8 | -6 | . | .
CCCCCN1CCCCC(NC(=O)c2ccc(C)cc2)C1=O (stereo unspecified) | -2 | -3 | . | 3 | -1 | . | .
Cc1cc(C)c2c(c1)N[C@H](c1cccs1)[C@@H]1CCO[C@H]21 | -3 | -7 | 6 | -4 | 13 | . | .
Cc1cccc(NC(=O)C2CCCN(c3nnc(-n4cccc4)s3)C2)c1C (stereo unspecified) | -7 | 4 | . | 2 | 0 | . | .
CCCCCCOc1ccc(N2C(=O)CC(N3CCC(C(=O)OCC)CC3)C2=O)cc1 (stereo unspecified) | 4 | -4 | -9 | 9 | 0 | . | .
COc1ccc(C(=O)Nc2ccc(NC(=O)c3ccco3)cc2)cc1 | 6 | 0 | -5 | 0 | -32 | . | .
COCO[C@@H]1CC(CO)=C[C@H]2OCO[C@H]21 | 5 | . | . | -6 | 1 | . | .
Nc1ccc(S(=O)(=O)Nc2nccs2)cc1N=Nc1ccccc1[N+](=O)[O-] | 15 | 68* | 11 | 25* | 5 | 81* | 48*
O=C1Nc2c(Cl)cc(Cl)cc2C12Nc1ccccc1S2 (stereo unspecified) | 11 | 41* | 5 | 23* | 12 | 13 | 8.0*
Cc1noc(NS(=O)(=O)c2ccc(N/C=C\C(=O)c3ccc(Br)cc3)cc2)c1C | 3 | 75* | 4 | 10 | -8 | 74* | 39*
C[C@H]1COc2cccc(N3CCCC3)c2S(=O)(=O)N1C | 7 | 2 | . | -1 | -4 | . | .
Cc1ccc(S(=O)(=O)/N=C2/NC(=O)/C(=C\c3ccccc3)S2)cc1 | -47 | 83* | 5 | 0 | -20 | 76* | 36*
CCC(CC)NC(=O)O[C@H]1CC[C@@]23CCCN2C(=O)CCC[C@H]3C1 | 2 | . | . | 2 | 0 | . | .
COc1ccccc1NC(=O)NNC(=O)c1ccc(-c2ccccc2)cc1 | -12 | 4 | -1 | -1 | 0 | . | .
O=C(OCc1cn(Cc2c(F)cccc2F)nn1)N1CCCC1 | 8 | 1 | . | 1 | 4 | . | .
SMILES | ABHD4 inh | rCAG binder | TCR CD3 inh | PRMT1 FP inh | SIAE inh | rCAG bind conf | dCAG dye counter | others
O=C(O)c1ccc(N/N=C/c2ccc(-c3cc(Cl)ccc3Cl)o2)cc1 | -8 | 45* | -6 | 13 | 5 | 51* | 18*
COc1ccc(-n2c(COc3ccc(Cl)cc3)nnc2SCC(=O)Nc2ccc3c(c2)OCO3)cc1 | -4 | 10 | . | 1 | 3 | . | .
O=C(Nc1nc2ncccn2c1-c1ccc(F)cc1)C1CC1 | 1 | 0 | . | -1 | 6 | . | .
CC(Sc1ncn[nH]1)C(=O)NCc1ccccc1 (stereo unspecified) | -4 | 0 | -10 | 4 | 1 | . | .
COc1cc(C2c3c([nH]c(=O)[nH]c3=O)Nc3ccc4ccccc4c32)cc(OC)c1OC (stereo unspecified) | 1 | 42* | 1 | -3 | 13 | 30 | 10*
NNC(=O)c1cc2ccccc2cc1NS(=O)(=O)c1ccccc1 | -14 | 54* | 0 | 1 | -33 | 14 | 5.0*
Fc1ccc2[nH]c3c(N4CCc5ccccc5C4)ncnc3c2c1 | 12 | 11 | -7 | -1 | 4 | . | .
O=C(O)COc1ccccc1/C=N/NC(=O)c1cc(-c2ccc(Cl)cc2)nc2ccccc12 | -26 | 79* | 8 | -3 | -11 | 72* | 33* | DNA CAG DR=i
COC(=O)Cn1c(=NC(=O)c2nc3ccccc3s2)sc2cc(S(N)(=O)=O)ccc21 | -15 | 6 | 5 | -2 | -10 | . | .
O=C(CN1c2ccccc2Sc2ccccc21)NNC(=S)Nc1ccc(Cl)cc1Cl | 19 | 64* | 7 | -4 | 1 | 60* | 34*
O=C(CN1C(=O)c2cccc3cccc1c23)Nc1ccc(S(=O)(=O)Nc2nccs2)cc1 | -8 | 67* | -1 | 4 | -5 | 47* | 17*
CCN(c1ccccc1C)S(=O)(=O)c1nnc(NC(=O)c2ccco2)s1 | -7 | 41* | 2 | -2 | -4 | 26 | 6.9*
N#Cc1c(-c2c(Cl)cccc2Cl)noc1/C=C/Nc1ccc(C(=O)O)cc1 | -16 | 44* | 0 | 0 | -3 | 44* | 10*
CC1(C(=O)NS(=O)(=O)Cc2ccccc2C(F)(F)F)CCN1C(=O)C/C=C/c1ccccc1 (stereo unspecified) | -2 | 46* | 7 | 4 | -4 | 51* | 10* | DNA CAG DR=>30
